DDE Tn7 FP inh – inhibitors of Tn7 peptide binding to fibrin DD(E), primary screen, biochemical, fluorescence polarization, human fibrin, Tn7 probe | FP displacement of FITC-Tn7 peptide from fibrin DD(E); 0% = median of compound wells per plate | inhibition, % at 8.3 µM | actives 0.13% (n = 370,000) | Fibrinogen beta chain (Homo sapiens), P02675 | AID 720508, 2013;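 active = inhibition above the mean of compounds falling within the control limits plus 3 SD of them, cut at about 14% in these data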;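 note: 0% = plate median of compound wells and 100% = 10 µM Aha-Tn7 peptide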
Target sequence (P02675 whole entry, looked up): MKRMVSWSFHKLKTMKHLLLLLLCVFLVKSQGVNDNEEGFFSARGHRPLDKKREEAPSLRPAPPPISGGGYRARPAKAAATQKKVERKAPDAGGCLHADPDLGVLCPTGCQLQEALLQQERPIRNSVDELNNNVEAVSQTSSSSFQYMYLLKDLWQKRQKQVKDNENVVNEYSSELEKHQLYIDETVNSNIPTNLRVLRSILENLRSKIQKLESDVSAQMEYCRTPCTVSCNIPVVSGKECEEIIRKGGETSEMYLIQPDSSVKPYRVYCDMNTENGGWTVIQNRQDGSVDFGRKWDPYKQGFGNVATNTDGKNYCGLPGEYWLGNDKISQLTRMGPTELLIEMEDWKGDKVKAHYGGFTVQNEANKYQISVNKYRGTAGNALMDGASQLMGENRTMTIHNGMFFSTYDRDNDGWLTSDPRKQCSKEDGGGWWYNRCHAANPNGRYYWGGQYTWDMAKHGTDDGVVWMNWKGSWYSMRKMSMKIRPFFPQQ
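Assay system: Fibrin-DD(E) protein isolated from polymerized human fibrin clots; read-out basis: percent inhibition; medium: Tris/NaCl/CaCl2 buffer, pH 7.8; signal: FP measurement; incubation: 10 min plus 3 h, room temperature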
MBD2 DNA inh – inhibitors of MBD2 binding to methylated DNA, primary screen, biochemical, TR-FRET, DNA-binding domain, human; Methyl-CpG-binding domain protein 2 (Homo sapiens), Q9UBB5; MBD2 binding to methylated oligonucleotide; inhibition, % at 4.4 µM; actives 0.31% (n = 370,000); in the data active = inhibition above about 13%
DDE Tn6 FP inh – inhibitors of Tn6 peptide binding to fibrin DD(E), primary screen, biochemical, fluorescence polarization, human fibrin, Tn6 probe | actives 0.21% (n = 370,000) | inhibition, % at 8.3 µM | Fibrin DD(E) TRITC-Tn6 fluorescence polarization displacement | Fibrinogen beta chain (Homo sapiens), P02675;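 active = inhibition above a per-campaign cutoff: mean of compounds within control limits plus 3 SD, cut at about 15% in these data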;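 note: 0% = median of all compound wells on the plate and 100% = blocking peptide control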
LEDGF integ inh – blockers of LEDGF/p75-dependent integrase strand transfer – biochemical, TR-FRET, high throughput, primary screen; HIV-1 integrase (with human LEDGF/p75); actives 0.64% (n = 370,000); TR-FRET IN-LEDGF/p75 DNA integration, Eu/Cy5; AID 743269, 2014; inhibition, % at 3.7 µM;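 active = inhibition above the screen-wide mean plus 3 SD, cut at about 13% in these data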;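 note: signal is the Cy5 over europium emission ratio at 671 and 618 nm; 0% = plate median of compound wells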
UHRF1 MBD2 ctr – UHRF1 methylated DNA binding inhibitors, primary screen, counter-screen for MBD2 inhibitor project, biochemical, TR-FRET, human UHRF1, single concentration. UHRF1 binding to methylated oligo. AID 687016, 2013. actives 0.75% (n = 370,000). inhibition, % at 4.4 µM;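 note: UHRF1 SRA domain binding a hemimethylated CpG hairpin DNA probe; 0% = median of test compound wells and 100% = reference inhibitor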
TDP2 absorb – human TDP2 enzyme inhibitors, primary screen, biochemical, epi absorbance, recombinant enzyme. T5PNP hydrolysis, p-nitrophenol absorbance 415 nm. Tyrosyl-DNA phosphodiesterase 2 (Homo sapiens), O95551. actives 0.34% (n = 370,000). inhibition, % at 12.8 µM. AID 720702, 2013;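 active = inhibition above the mean of all tested compounds plus 3 SD, set per campaign, cut at about 25% in these data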;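 note: 0% = DMSO with enzyme and 100% = buffer with substrate but no TDP2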
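Incubation: 2 h at 37 °C; Test system: recombinant human TDP2; Quantity: enzyme 120 nM; Read-out basis: percent inhibition; Medium: 50 mM Tris-HCl pH 7.5 with Mg2+, KCl, DTT, BSA; Repeats: single replicate; Compound: 12.8 µM single point, 1% DMSO; Signal: epi absorbance; Reagent: 5 mM T5PNP chromogenic substrate; Benchmarks: no-enzyme high, DMSO-plus-enzyme low.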
UHRF1 DNA bind – UHRF1 methylated DNA binding inhibitors, counter-screen for MBD2 inhibitor project, biochemical, TR-FRET, human UHRF1. shares compounds with MBD2 DNA inh. inhibition, % at 4.4 µM. actives 25% (n = 1,000). UHRF1 binding to methylated oligonucleotide;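 note: UHRF1 SRA domain binding a labeled hemimethylated CpG hairpin DNA; 0% = vehicle only and 100% = reference inhibitor with vehicle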
MBD2 confirm – inhibitors of MBD2 binding to methylated DNA, confirmation, biochemical, TR-FRET, DNA-binding domain, human; shares compounds with MBD2 DNA inh; TR-FRET MBD2-DBD binding to methylated oligonucleotide; inhibition, % at 4.4 µM; actives 26% (n = 1,000); AID 720531, 2013; in the data active = inhibition above about 14%
The depositor's hits bear a star; . = no result shown. Most compounds without a hit are left out; they make up all but 1.9% or so of the library. Cut-off read from the data, not from the text of the source, unless noted: active = inhibition above about 21%; inactive = the rest.

SMILES	DDE Tn7 FP inh	MBD2 DNA inh	DDE Tn6 FP inh	LEDGF integ inh	UHRF1 MBD2 ctr	TDP2 absorb	UHRF1 DNA bind	MBD2 confirm
C=CCCC1CN(Cc2ccc(OC)cc2)S(=O)(=O)c2c(Oc3ccc(C(C)C)cc3)cccc2O1 (centres undefined)	-1	8	-3	0	2	1	.	.
COC(=O)[C@]12C[C@H](CC(=O)N3CCN(C(=O)c4ccco4)CC3)C(=O)N(Cc3ccc4c(c3)OCO4)C1=C[C@H](C(C)C)O[C@@H]2C1CC1	2	0	-1	-4	5	-8	.	.
CCOC(=O)N1CCN(C(=O)C[C@@H]2C[C@@]3(C(=O)OCC)CCCC=C3N(CCC3=CCCCC3)C2=O)CC1	-2	20*	2	0	1	-8	7	5
O=C(CSc1cccc[n+]1[O-])Nc1cc([N+](=O)[O-])ccc1Cl	10	13*	7	-2	1	4	10	5
O=C(N[C@H](C(=O)N1CCC[C@H]1C(=O)NC1CCCC1)C1CCCCC1)c1ccccn1	4	0	6	1	1	10	.	.
Cc1ccc(-c2cc(-c3nnc4sc(Cc5cccs5)nn34)[nH]n2)cc1	-1	1	-1	0	0	6	.	.
COc1ccc(Cc2nnc(NC(=O)CS(=O)(=O)c3ccc(C)cc3)s2)cc1OC	-4	22*	-9	0	-2	11	8	1
COc1ccc(OC)c(NC(=O)C2CC(=O)N(c3ccccc3)C2)c1 (centres undefined)	5	15*	5	4	12	4	11	2
CC1(C(=O)NS(=O)(=O)c2ccc(F)cc2F)CCN1C(=O)CCc1ccc(Cl)cc1Cl (centres undefined)	-2	26*	-8	1	17	8	8	1
CCn1cc(/C=C(\NC(=O)c2ccccc2OC)C(=O)NCCN2CCOCC2)c2ccccc21	-7	16*	3	-4	-1	2	4	1
COCCCNC(=O)c1cc2c(=O)n3cccc(C)c3nc2n(C(C)C)c1=N	-1	14*	-6	4	22*	12	3	2
COc1ccc(N2CC(C(=O)OCC(=O)Nc3cc(C)on3)CC2=O)cc1 (centres undefined)	3	20*	5	3	41*	-8	10	2
C#CCOCCOCCOCCNc1nc(N2CCN(C(=O)[C@H]([C@@H](C)CC)n3cc(CCC(=O)O)nn3)CC2)nc(N2CCN(C(=O)[C@H](CCCCN)n3cc(CCCC)nn3)CC2)n1	4	25*	4	2	10	1	9	7
Cc1ccc(SCCN2CCC(C(C)(C)C)CCC2=O)cc1 (centres undefined)	-5	14*	-5	12	30*	11	5	4
Cc1ccccc1C(=O)NC1CCCCN(Cc2ccc(Cl)cc2)C1=O (centres undefined)	-2	1	6	-2	-1	5	.	.
CCOC(=O)Nc1nc(-c2ccc(Cl)cc2Cl)cs1	-1	13*	5	6	20	-13	26*	8
CNS(=O)(=O)c1cccc(C(=O)OCC(=O)Nc2ccccc2F)c1	1	17*	-4	0	26*	-4	4	2
CCc1cnc(Nc2nc(C(N)Cc3ccc(Cl)cc3)cs2)nc1 (centres undefined)	3	1	-7	4	2	0	.	.
COc1ccccc1CNC(=O)C[C@H]1CC[C@H]2[C@@H](COc3ccc(NC(=O)Nc4ccccc4)cc3C(=O)N2C)O1	-2	2	-7	0	-1	1	.	.
CC(CCN1CCC(C(O)(c2ccccc2)c2ccccc2)CC1)Oc1cc(F)cc(F)c1 (centres undefined)	-3	8	-6	3	-1	-9	.	.
COC(=O)c1ccc(OCC(=O)c2ccccc2)cc1	-8	16*	-1	11	21*	13	8	4
CCCc1cc(CN2CCOCC2)c(O)c(CN2CCOCC2)c1O	3	-5	0	-6	-5	1	.	.
O=C(COc1ccccc1Br)NCCC1=CCCCC1	-1	5	-3	-4	1	-3	.	.
CCN(C(=O)COC(=O)/C=C/c1cccc(Br)c1)C1CCS(=O)(=O)C1 (centres undefined)	-1	16*	-3	0	28*	-9	7	0
CCN(CCOC(=O)Nc1ccc(Cl)cc1)C(=O)Nc1ccc(Cl)cc1	-3	-6	-5	2	0	7	.	.
SMILES	DDE Tn7 FP inh	MBD2 DNA inh	DDE Tn6 FP inh	LEDGF integ inh	UHRF1 MBD2 ctr	TDP2 absorb	UHRF1 DNA bind	MBD2 confirm
Oc1ccc(N2CCN(Cc3c(-c4ccccc4)nc4ccccn34)CC2)cc1	0	80*	-4	-1	0	1	10	2
COc1ccc(C2SCC(=O)N2c2ccc(OC)cc2)cc1 (centres undefined)	2	2	-6	0	0	-8	.	.
COC(=O)[C@@]12C[C@@H](CC(=O)NCC34CC5CC(CC(C5)C3)C4)C(=O)N(CCc3ccc(OC)c(OC)c3)C1=CCC(C)(C)C2	8	-7	-2	-2	0	-12	.	.
COc1ccc(C)cc1NC(=O)C1CCN(C(=O)c2ccco2)CC1	-2	14*	-8	3	-2	-7	9	3
CCN(CC)S(=O)(=O)c1ccc(N2CCOCC2)c(NC(=O)c2ccc(F)cc2)c1	5	0	4	-1	1	0	.	.
CCOC(=O)[C@@]12CCCC3=C1N(CCC3)C(=O)[C@H]2CC(=O)N1CCC(c2ccccc2)CC1	-1	0	1	6	-4	-3	.	.
